# Laboratory results as given in the RNAGym collection of RNA variant scans (doi:10.1038/s41586-018-0170-7).
# B1: tRNA (parent)
# chain: GUUCCGUUGGCGUAAUGGUAACGCGUCUCCCUCCUAAGGAGAAGACUGCGGGUUCGAGUCCCGUACGGAACG
# Variants of: B1
# Assay: yeast fitness, log relative to wild type (ln ratio); higher = fitter; tRNA-Arg(CCU), competitive growth, 37 C, 1 M NaCl
# Summary of the method: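 A combinatorial tRNA-Arg(CCU) variant library was carried on a HIS3 centromeric plasmid in BY4742 lacking the chromosomal gene, from two independent transformations. Pools grew 4 generations in SC-HIS at 30 °C, then ~6.5 generations (~26.5 h) in SC-HIS 1M NaCl at 37 °C, with three outputs per input. Variants were counted by 125 bp paired-end Illumina sequencing. Fitness is ln of each genotype's generations (OD-scaled log2 output/input frequency, inverse-variance weighted across replicates) over the wild-type's.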
row,Variant,yeast fitness (ln)
1,U2G G6U A43C C66U A70G,-0.338
2,U2G G6U C27U C66U A70G,-0.207
3,G6A C46U C66U A70U C71U,-0.423
4,U2G G6U C27U A43C C46U C66A A70G,-0.21
5,G1A G6A C66A A70U C71U,-0.163
6,U2G G6A A43C C46U C66U C71U,-0.212
7,G1A U2G G6U C66U A69G A70G C71U,-0.529
8,C46U C66U A69G A70U C71U,-0.332
9,G1A U2G C27U C46U A69G A70U,-0.207
10,U2C G6U A43C C46U C66U A70U,-0.123
11,U2G G6U A43C C46U C66A A69G A70U C71U,-0.313
12,G1A U2G G6U C46U A69G A70U,-0.211
13,G1A U2C G6U C66A A70G C71U,-0.0113
14,U2G G6U C27U C66A A70U,-0.0251
15,G1A A43C A70G C71U,-0.095
16,G6A C27U C46U C66U A69G A70G,-0.213
17,U2G G6A A70U,-0.0249
18,G1A G6A C27U A43C C46U C71U,-0.247
19,U2G G6U C27U A43C C46U A70U C71U,-0.228
20,G6A A43C C66U C71U,-0.335
21,A43C C46U C66A A70G,0.00409

row,Variant,yeast fitness (ln)
1,G6A C46U C66A A69G A70G C71U,-0.185
2,U2G C27U C46U C66U A69G,-0.211
3,G1A C27U A43C A69G A70G,-0.303
4,G1A G6U C66U A70G C71U,-0.272
5,G1A G6A C27U C66U A69G C71U,-0.321
6,G6A C27U A43C C46U C66A,-0.269
7,G1A G6A A43C A69G A70G,-0.301
8,G1A U2G C66U A69G A70U C71U,-0.435
9,U2G G6A C46U C66U A70G,-0.0322
10,G1A U2C G6A C27U A43C C46U C66U A70U,-0.0654
11,G1A G6U C46U C66U A69G A70G C71U,-0.216
12,U2C G6U C27U A43C A69G A70G,-0.242
13,U2C G6A C27U C46U C66U,-0.136
14,G1A G6U C27U A43C C66U C71U,-0.403
15,G1A C66A A69G A70G C71U,-0.158
16,G1A C27U C46U C66A A70U,-0.182
17,G1A U2G C46U,-0.0473
18,U2C G6U A43C C66U A69G A70G,-0.31
19,G6A C27U C46U C66U A69G A70G C71U,-0.215
20,U2G G6A C27U A43C C71U,-0.197
21,G1A U2G G6A C27U C66U,-0.221

row,Variant,yeast fitness (ln)
1,U2G C27U A43C C66U A69G C71U,-0.354
2,U2C G6A C27U A43C C46U C71U,-0.115
3,G1A U2C G6U C27U C46U C66A A70U C71U,-0.264
4,G1A U2G G6U A43C,-0.257
5,G1A C27U A43C C46U C66U C71U,-0.219
6,U2C G6U A43C C46U C66A A69G A70G C71U,-0.00753
7,G1A U2C G6U A43C C46U C66A A69G A70U,-0.0654
8,G1A U2G G6A C27U A69G A70U C71U,-0.526
9,G6U C46U,-0.0183
10,U2G G6A C27U C66U A70G,-0.227
11,G1A U2G G6U C27U A43C C46U C66A A69G A70U C71U,-0.431
12,G6U A70U,-0.0758
13,G1A U2C G6A C46U C66U C71U,-0.0596
14,G1A C46U C66U A70U C71U,-0.214
15,G1A U2G G6U C27U A43C C46U A70U,-0.341
16,G1A C27U A43C C46U,-0.131
17,G6A A43C C46U C66A A70G,-0.144
18,A69G A70G C71U,-0.222
19,U2C C66U C71U,-0.0912
20,G1A U2C G6U C27U A43C C46U C66A A70G,-0.15
21,G1A U2G G6A C27U A43C C46U A69G A70U,-0.279

row,Variant,yeast fitness (ln)
1,G1A U2G G6A C27U C46U C66U A70G,-0.194
2,U2C G6U C27U A43C C46U C66A A69G A70U,-0.101
3,G6A A43C C46U C71U,-0.117
4,G1A C66A A70G,-0.0993
5,G1A U2G G6A C27U A43C C46U A70G C71U,-0.405
6,C71U,-0.00399
7,G6U A43C C46U A69G A70G C71U,-0.308
8,U2G C66A A70G C71U,-0.168
9,G6U C27U A43C C46U C66U,-0.271
10,C27U C66A A70G,-0.0873
11,U2G G6U C27U A43C A69G,-0.268
12,G1A G6A C27U A43C C46U A69G A70G,-0.265
13,G1A G6U C27U C71U,-0.251
14,G1A A69G A70G C71U,-0.0385
15,U2G G6A C27U C46U A70G C71U,-0.207
16,U2C G6U A43C C66A A70U,-0.168
17,G1A U2G C27U A43C A70G C71U,-0.246
18,G1A G6U C27U A43C A70G C71U,-0.426
19,G1A U2C G6U C27U C46U C66U A70U,-0.128
20,U2C C27U C66U A70U,-0.113
21,G1A U2C G6U C46U A70U,-0.0682
